This passage reports IC50 results from ChEMBL document CHEMBL1135681, “Syntheses and structure-activity relationships of nonnatural beta-C-nucleoside 5'-triphosphates bearing an aromatic nucleobase with phenolic hydroxy groups: inhibitory activities against DNA polymerases” (J Med Chem, 2002).

In general, IC50 refers to the concentration at which inhibition is half-maximal. Read a low IC50 as inhibition by little substance.

Test [1] has as its target Pyrobest DNA polymerase (Pyrococcus sp.). The test is described as follows: Inhibitory activity against Pyrobest DNA polymerase.
Test [2] has as its target Nucleic Acid. Briefly: Inhibitory activity against Pfu DNA polymerase. Format: nucleic-acid assay, Pyrococcus furiosus. The procedure, abridged:
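Native Pfu polymerase (Pyrococcus furiosus) in native Pfu buffer, 2 mM Mg2+, 0.2 mM each dNTP, with various concentrations of nonnatural triphosphate. Cycling: 95 °C 5 min; 30 cycles of 95 °C 30 s, 50 °C 30 s, 72 °C 60 s; final 72 °C 5 min. PCR bands quantified by phosphorimager; IC50 at 50% inhibition; average of two independent runs.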

Test [3] can be described thus: Inhibitory activity against Ex Taq DNA polymerase. Format: nucleic-acid assay, Thermus aquaticus. The procedure, abridged: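 PCR inhibition assay in 1× Ex Taq buffer, 2 mM Mg2+, 0.2 mM each dNTP, with various concentrations of nonnatural triphosphate added. Cycling: 95 °C 5 min; 30 cycles of 95 °C 30 s, 50 °C 30 s, 72 °C 60 s; final 72 °C 5 min. Product bands quantified by phosphorimager; IC50 taken as concentration giving 50% inhibition of amplification; mean of two independent experiments.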

The target in test [4] is Nucleic Acid. Briefly: Inhibitory activity against LA-Taq DNA polymerase. Format: nucleic-acid assay, Thermus aquaticus. The procedure, abridged: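 LA-Taq PCR in 1× LA-Taq buffer with 2.5 mM Mg2+ and 0.2 mM each dNTP, plus graded levels of nonnatural triphosphate. Cycling: 95 °C 5 min; 30 cycles of 95 °C 30 s, 50 °C 30 s, 72 °C 60 s; final 72 °C 5 min. Amplified bands measured by phosphorimager; concentration for 50% inhibition determined; two independent experiments averaged.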

The target of test [5] is Nucleic Acid. Briefly: Inhibitory activity against Z-Taq DNA polymerase. The class given is nucleic-acid assay, Thermus aquaticus. The procedure, abridged: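 Z-Taq amplification in 1× Z-Taq buffer, 3 mM Mg2+, 0.2 mM each dNTP, with various nonnatural triphosphate concentrations. Cycling: 95 °C 5 min; 25 cycles of 95 °C 30 s, 50 °C 30 s, 72 °C 30 s; final 72 °C 5 min. Phosphorimager quantitation of product bands; IC50 as 50% inhibition concentration; mean of two independent experiments.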

Consider `O=P(O)(O)OP(=O)(O)OP(=O)(O)OCC1O[C@@H](c2ccccc2O)CC1O` (stereo not given in full), for which the IC50 in test [1] was found to be 1400 µM; at Nucleic Acid [2], 800 µM; in test [3], 1700 µM; at Nucleic Acid [4], 2400 µM; on Nucleic Acid [5], 3100 µM.
The corresponding values for `O=P(O)(O)OP(=O)(O)OP(=O)(O)OCC1O[C@@H](c2ccccc2)CC1O` (stereo not given in full) are greater than 16000 µM, greater than 16000 µM, greater than 16000 µM, greater than 16000 µM and greater than 16000 µM.
On the same counts, the results for `O=P(O)(O)OP(=O)(O)OP(=O)(O)OCC1O[C@@H](c2ccc(O)c(O)c2)CC1O` (stereo not given in full) are 500 µM, 200 µM, 30 µM, 700 µM and 300 µM.
On to `O=P(O)(O)OP(=O)(O)OP(=O)(O)OCC1O[C@@H](c2cccc(O)c2)CC1O` (stereo not given in full), for which the concentration for half-maximal inhibition (IC50) in test [1] was determined as 2700 µM; against Nucleic Acid [2] it was 900 µM; in test [3], 1900 µM; against Nucleic Acid [4] it was 3100 µM; at Nucleic Acid [5], 6200 µM.
On the same counts, the results for `O=P(O)(O)OP(=O)(O)OP(=O)(O)OCC1O[C@@H](c2ccc(O)cc2)CC1O` (stereo not given in full) are 1500 µM, 900 µM, 1600 µM, 3700 µM and 3700 µM.
